Experimental data from ChEMBL document CHEMBL1121608, “Modification of the 5' position of purine nucleosides. 2. Synthesis and some cardiovascular properties of adenosine-5'-(N-substituted)carboxamides” (J Med Chem, 1980).

Tests used:
Canis familiaris [1] = assay: Total time in minutes elapsed from the initiation of the change until return to the pretest value of blood pressure in coronary sinus of anesthetized dog at intravenous dosage of 0.10 mg/kg; type: functional, Canis lupus familiaris; conditions: dose 0.1 mg/kg
Method in brief: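 Open-chest anesthetized dogs were given the compound intravenously. Duration is the total minutes from the start of the change until return to the pretest value. Blood pressure was recorded as change from control.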

Canis familiaris [2] = assay: Total time in minutes elapsed from the initiation of the change until return to the pretest value of oxygen partial pressure in coronary sinus of anesthetized dog at intravenous dosage of 0.10 mg/kg; type: functional, Canis lupus familiaris; conditions: dose 0.1 mg/kg
Canis familiaris [3] = assay: Total time in minutes elapsed from the initiation of the change until return to the pretest value of oxygen partial pressure in coronary sinus of anesthetized dog at intravenous dosage of 0.01 mg/kg; type: functional, Canis lupus familiaris
Canis familiaris [4] = assay: Total time in minutes elapsed from the initiation of the change until return to the pretest value of heart rate in coronary sinus of anesthetized dog at intravenous dosage of 0.01 mg/kg; type: functional, Canis lupus familiaris
[5] = Lethal dose in mice after peroral administration; type: toxicity, organism-based; conditions: mouse, in vivo, po
Method in brief: (§1)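 Male and female mice, three per dose group, were given the compound by the stated route in increments of 0.5 log doses. The LD50 was estimated as an approximate value.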

Canis familiaris [6] = assay: Total time in minutes elapsed from the initiation of the change until return to the pretest value of blood pressure in coronary sinus of anesthetized dog at intravenous dosage of 0.01 mg/kg; type: functional, Canis lupus familiaris
Canis familiaris [7] = assay: Tested for the percent increase in coronary sinus partial pressure of oxygen (PO2) in open chest anesthetized dog at intravenous dosage of 0.10 mg/kg; type: functional, Canis lupus familiaris; conditions: dose 0.1 mg/kg
Canis familiaris [8] = assay: tested for the percent increase in heart rate (HR) in open chest anesthetized dog at intravenous dosage of 0.10 mg/kg; type: functional, Canis lupus familiaris; conditions: dose 0.1 mg/kg
Canis familiaris [9] = assay: Total time in minutes elapsed from the initiation of the change until return to the pretest value of heart rate in coronary sinus of anesthetized dog at intravenous dosage of 0.10 mg/kg; type: functional, Canis lupus familiaris; conditions: dose 0.1 mg/kg
Canis familiaris [10] = assay: Tested for percent increase in coronary sinus partial pressure of oxygen (PO2) in open chest anesthetized dog at intravenous dosage of 0.01 mg/kg; type: functional, Canis lupus familiaris
[11] = Lethal dose in mice after intraperitoneal administration; type: toxicity, organism-based; conditions: mouse, in vivo, ip; method in brief: as §1
Canis familiaris [12] = assay: tested for percent increase in coronary sinus partial pressure of oxygen (PO2) in open chest anesthetized dog at intravenous dosage of 1 mg/kg; type: functional, Canis lupus familiaris
Canis familiaris [13] = assay: Tested for the percent increase in coronary sinus partial pressure of oxygen (PO2) in open chest anesthetized dog at intravenous dosage of 5.00 mg/kg; type: functional, Canis lupus familiaris
Canis familiaris [14] = assay: tested for the percent increase in aortic blood pressure (BP) in open chest anesthetized dog at intravenous dosage of 1 mg/kg; type: functional, Canis lupus familiaris, Artery
Method in brief: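 Open-chest anesthetized dogs received intravenous doses. Aortic blood pressure was recorded as the change from control.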

Canis familiaris [15] = assay: tested for the percent increase in heart rate (HR) in open chest anesthetized dog at intravenous dosage of 1 mg/kg; type: functional, Canis lupus familiaris
Canis familiaris [16] = assay: Total time in minutes elapsed from the initiation of the change until return to the pretest value of oxygen partial pressure in coronary sinus of anesthetized dog at intravenous dosage of 5 mg/kg; type: functional, Canis lupus familiaris
Method in brief: (§2)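 Open-chest anesthetized dogs given compound by intravenous injection. Coronary sinus PO2 was monitored, and duration was the total time in minutes from the onset of the change until return to the pretest value.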

Canis familiaris [17] = assay: Total time in minutes elapsed from the initiation of the change until return to the pretest value of blood pressure in coronary sinus of anesthetized dog at intravenous dosage of 1 mg/kg; type: functional, Canis lupus familiaris
Canis familiaris [18] = assay: Total time in minutes elapsed from the initiation of the change until return to the pretest value of blood pressure in coronary sinus of anesthetized dog at intravenous dosage of 5 mg/kg; type: functional, Canis lupus familiaris
Canis familiaris [19] = assay: Total time in minutes elapsed from the initiation of the change until return to the pretest value of heart rate in coronary sinus of anesthetized dog at intravenous dosage of 5.00 mg/kg; type: functional, Canis lupus familiaris
Canis familiaris [20] = assay: Total time in minutes elapsed from the initiation of the change until return to the pretest value of heart rate in coronary sinus of anesthetized dog at intravenous dosage of 1 mg/kg; type: functional, Canis lupus familiaris
Canis familiaris [21] = assay: Tested for the percent increase in aortic blood pressure (BP) in open chest anesthetized dog at intravenous dosage of 5.00 mg/kg; type: functional, Canis lupus familiaris, Artery
Method in brief: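 Open-chest anesthetized dogs, compound given iv at the stated dose. Aortic blood pressure is reported as the change from the control (pre-dose) value. Other set-up follows the group's earlier cardiovascular protocol.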

Canis familiaris [22] = assay: Total time in minutes elapsed from the initiation of the change until return to the pretest value of oxygen partial pressure in coronary sinus of anesthetized dog at intravenous dosage of 1 mg/kg; type: functional, Canis lupus familiaris; method in brief: as §2
Canis familiaris [23] = assay: Total time in minutes elapsed from the initiation of the change until return to the pretest value of oxygen partial pressure in coronary sinus of anesthetized dog at intravenous dosage of 0.05 mg/kg; type: functional, Canis lupus familiaris
Canis familiaris [24] = assay: tested for percent increase in coronary sinus partial pressure of oxygen (PO2) in open chest anesthetized dog at intravenous dosage of 0.05 mg/kg; type: functional, Canis lupus familiaris
Canis familiaris [25] = assay: tested for the percent increase in heart rate (HR) in open chest anesthetized dog at intravenous dosage of 0.05 mg/kg; type: functional, Canis lupus familiaris
Canis familiaris [26] = assay: Total time in minutes elapsed from the initiation of the change until return to the pretest value of heart rate in coronary sinus of anesthetized dog at intravenous dosage of 0.05 mg/kg; type: functional, Canis lupus familiaris
Canis familiaris [27] = assay: Total time in minutes elapsed from the initiation of the change until return to the pretest value of blood pressure in coronary sinus of anesthetized dog at intravenous dosage of 0.05 mg/kg; type: functional, Canis lupus familiaris

With `NC(=O)[C@H]1OC(n2cnc3c(N)ncnc32)[C@H](O)[C@@H]1O` (stereo partly specified) the Duration (Canis familiaris [1]) was 240 min, the Duration (Canis familiaris [2]) was 240 min and the Duration (Canis familiaris [3]) was 25 min. It also gave a Duration (Canis familiaris [4]) of 25 min, an LD50 [5] of 50 mg/kg and a Duration (Canis familiaris [6]) of 20 min. For the same compound, the PO2 (Canis familiaris [7]) was 41%, the HR (Canis familiaris [8]) was 72% and the Duration (Canis familiaris [9]) was 240 min. The PO2 (Canis familiaris [10]) was 79% and the LD50 [11] was 5 mg/kg.
Work on `Nc1ncnc2c1ncn2C1O[C@H](C(=O)NC23CC4CC(CC(C4)C2)C3)[C@@H](O)[C@H]1O` (stereo partly specified) yielded a PO2 (Canis familiaris [12]) of 56%, an LD50 [5] of over 300 mg/kg and a PO2 (Canis familiaris [13]) of 209%. For the same compound, the BP (Canis familiaris [14]) was 22 mmHg, the HR (Canis familiaris [15]) was 55% and the Duration (Canis familiaris [16]) was 60 min. For the same compound, the Duration (Canis familiaris [17]) was 1 min, the Duration (Canis familiaris [18]) was 8 min and the Duration (Canis familiaris [19]) was 60 min. It also gave a Duration (Canis familiaris [20]) of 2 min, a BP (Canis familiaris [21]) of 5 mmHg and an LD50 [11] of over 300 mg/kg. For the same compound, the Duration (Canis familiaris [22]) was 30 min.
In the case of `Nc1ncnc2c1ncn2C1O[C@H](C(=O)NCC2CC2)[C@@H](O)[C@H]1O` (stereo partly specified), the Duration (Canis familiaris [23]) is reported as 120 min, the PO2 (Canis familiaris [24]) is reported as 47% and the LD50 [5] is reported as 200 mg/kg. It also gave an HR (Canis familiaris [25]) of 0%, a Duration (Canis familiaris [26]) of 0 min and a Duration (Canis familiaris [27]) of 120 min. The LD50 [11] was 20 mg/kg.
